ChEMBL document CHEMBL4811231, “Discovery and structural optimization of 3-O-β-chacotriosyl oleanane-type triterpenoids as potent entry inhibitors of SARS-CoV-2 virus infections” (Eur J Med Chem, 2021)
Active and inactive are the calls of the source. No cut-off for these calls is given here.

Tested on: Vesicular stomatitis virus
Test: Antiviral activity against pseudotype VSV harbouring glycoprotein infected human 293T/ACE2 cells assessed as inhibition of viral infection measured after 48 hrs by luciferase reporter gene assay
Assay type: functional, organism-based
Summary of the method: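 293T-ACE2 cells (20,000/well) were seeded and treated 24 h later with graded compound concentrations mixed with pseudovirus supernatant, then incubated 48 h. The HIV-based pseudovirus (pNL4-3.Luc.R-E-) carried SARS-CoV-2 S or VSV-G and was made by co-transfecting HEK293T cells; supernatant was harvested at 48 h and filtered (0.45 µm). Read-out was luciferase activity in cell lysates. Sal-C was the positive control.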

Row | SMILES | inhibition
1 | C[C@@H]1O[C@@H](O[C@H]2[C@H](O[C@H]3CC[C@]4(C)[C@H]5CC=C6[C@@H]7CC(C)(C)CC[C@]7(C(=O)NCc7ccccc7F)CC[C@@]6(C)[C@]5(C)CC[C@H]4C3(C)C)O[C@H](CO)[C@@H](O[C@@H]3O[C@@H](C)[C@H](O)[C@@H](O)[C@H]3O)[C@@H]2O)[C@H](O)[C@H](O)[C@H]1O | inactive
2 | COc1ccccc1NC(=O)[C@]12CCC(C)(C)C[C@H]1C1=CC[C@@H]3[C@@]4(C)CC[C@H](O[C@@H]5O[C@H](CO)[C@@H](O[C@@H]6O[C@@H](C)[C@H](O)[C@@H](O)[C@H]6O)[C@H](O)[C@H]5O[C@@H]5O[C@@H](C)[C@H](O)[C@@H](O)[C@H]5O)C(C)(C)[C@@H]4CC[C@@]3(C)[C@]1(C)CC2 | inactive
3 | C[C@@H]1O[C@@H](O[C@H]2[C@H](O[C@H]3CC[C@]4(C)[C@H]5CC=C6[C@@H]7CC(C)(C)CC[C@]7(C(=O)NCc7ccccc7)CC[C@@]6(C)[C@]5(C)CC[C@H]4C3(C)C)O[C@H](CO)[C@@H](O[C@@H]3O[C@@H](C)[C@H](O)[C@@H](O)[C@H]3O)[C@@H]2O)[C@H](O)[C@H](O)[C@H]1O | inactive
4 | C[C@@H]1O[C@@H](O[C@H]2[C@H](O[C@H]3CC[C@]4(C)[C@H]5CC=C6[C@@H]7CC(C)(C)CC[C@]7(C(=O)NCc7cccs7)CC[C@@]6(C)[C@]5(C)CC[C@H]4C3(C)C)O[C@H](CO)[C@@H](O[C@@H]3O[C@@H](C)[C@H](O)[C@@H](O)[C@H]3O)[C@@H]2O)[C@H](O)[C@H](O)[C@H]1O | inactive
